Test results taken from PubChem BioAssay AID1899 (The Scripps Research Institute Molecular Screening Center, 2009).
Out of some 300,000 compounds screened, about 1,000 (0.33%) were called active.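 Rule for the calls: active = inhibition above the mean of all tested compounds plus 3 SD, set per screening campaign (cut at about 45% in these data); inactive = the rest.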 The list comes from a sample in which actives are over-represented; it also holds similar structures and randomly drawn compounds.

test system: HCV core protein (residues 1-106) dimerization; assay: blockers of core106 self-association – biochemical, TR-FRET, high-throughput, primary screen (AID 1899); conditions: TR-FRET GST/Flag-core106 dimerization, 1536-well; at 5 µM; active compounds read high
How it was run: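 System: GST/Flag-tagged HCV core106 proteins. Incubation: compound-protein-antibody incubation 4 h at 22.5 °C. Technique: HTRF with 340 nm excitation, 617/671 nm emission. Medium: KF-containing HEPES buffer, pH 7.45, DTT, CHAPS, BSA. Read-out: inhibition (%) from 671 over 617 nm ratio. Also added: Eu(K)-anti-GST 90 ng/mL plus XL665-anti-Flag 1 µg/mL.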

inhibition, inactive:
CN(CCC(=O)Nc1cc(S(=O)(=O)N(C)C)ccc1Cl)CC(=O)Nc1ccc(F)cc1 -16.6%, Cc1ccc(NC(=S)NC(=O)/C=C/c2ccc(Cl)cc2)cc1 -5.71%, COC(=O)c1cc(-c2cccs2)nc2ccccc12 3.48%, Cc1c(-c2cccc(Cl)c2)nc2ccccc2c1C(=O)OCC(=O)N(C)C1CCS(=O)(=O)C1 (centres undefined) 1.86%, CCC(c1nnnn1Cc1ccccc1)N(Cc1cc2cc(OC)ccc2[nH]c1=O)CC1CCCO1 (centres undefined) 9.57%, COc1ccc(/C=C/C2=CC(C)(C)NC(=S)N2)c(OC)c1 3.61%, CCN(CC(=O)NC1CCS(=O)(=O)C1)c1nc(-c2cccnc2)nc2ccccc12 (centres undefined) -0.09%, N#C/C(=C\c1ccc(-c2cccc([N+](=O)[O-])c2)o1)C(=O)NCCN1CCOCC1 -14.4%, CCCC(=O)Nc1ccc2c(c1)nc(CCNC(=O)c1ccco1)n2C -7.25%, C=CCn1c(C)cc(C2=NNC(=NCC)SC2)c1C -4.1%, O=C(NNC(=S)NC(=O)c1cn(-c2ccccc2)nc1-c1ccccc1)c1ccncc1 -3.87%, CNC(=O)COC(=O)c1cc(-c2ccc(OC)cc2)nc2ccccc12 0.09%, CN1CCN(C(=O)N2c3ccccc3CCc3ccccc32)CC1 -2.2%, CN(C)C=NC(=O)c1cccn1-c1ncc(C(F)(F)F)cc1Cl -0.36%, CCC(=O)Nc1c(C)n[nH]c1C 1.83%, Cc1ccc(N2NC(=O)/C(=C/C=C/c3ccco3)C2=O)cc1C 13.5%, COc1ccc(/C=N/NC(=O)c2ccc(Cl)cc2)cc1COC(C)=O -6.24%, CCOC(=O)C1(CC2CCCCO2)CCN(Cc2nc(-c3cccs3)oc2C)CC1 (centres undefined) -1.21%, Cc1c(C(=O)N/N=C/c2ccccc2)[nH]c2c([N+](=O)[O-])cccc12 2.99%, Cc1cc(/C=C2\SC(=O)N(C)C2=O)c(C)n1-c1cccc(C(=O)O)c1 8.51%, O=C(Nc1ccccc1C(=O)N1CCCCC1)c1ccco1 -1.76%, Cc1nn(C(=O)c2ccoc2C)c(N)c1-c1ccccc1 -11.9%, CCOC(=O)C1=C(C)NC(C)=C(C(=O)OCC)C1C1=COCCO1 -7.86%, Cc1ccc(C)c(NS(=O)(=O)c2c(C)[nH]c(C)c2C(=O)N2CCCCC2)c1 -13.2%, COc1ccc(OC)c(NC(=O)Cc2cccs2)c1 14.6%, C[C@@H]1CC[C@@]2(OC1)O[C@H]1C[C@H]3[C@@H]4CC=C5C[C@@H](O)[C@H](O)C[C@]5(C)C4CC[C@]3(C)[C@H]1[C@@H]2C (some centres undefined) -14.2%, COc1ccc(/C=C/C(=O)NC(=S)N2CCCC(C(N)=O)C2)cc1 (centres undefined) -10.7%, CCCCCCCCCCCCCCCC(=O)OC/C=C(C)/C=C/C=C(C)/C=C/C1=C(C)CCCC1(C)C 2.75%, Nc1nc(O)c(CC(=O)O)s1 -10.1%, CCOC(=O)c1c(C)n(C)c2ccc(OC)c(NC(=O)CN3CCC4(CC3)OCCO4)c12 -1.2%, CC(C)(C)OC(=O)NCCCC1=CC2=CC(=O)C(C)(OC(=O)c3ccco3)C(=O)C2=CO1 (centres undefined) 28.9%, CCCc1nc2c(c(=O)c3ccccc3n2C)c(=O)n1-c1cc(C)cc(C)c1 16.2%, O=C(Nc1cccc2ncccc12)C(Cl)(Cl)Cl -1.9%, C[C@H]1CCC(=O)N([C@H](CSc2ccccc2)Cc2ccccc2)CC1 -3.23%, CCOc1cc(NC(=S)NCCCOC)c(OCC)cc1NC(=O)c1ccco1 -1.9%, COc1ccc(C(=O)c2c3ccc([N+](=O)[O-])cc3[n+]([O-])n2CCCN)cc1 1.89%, O=C(CN1CCN(S(=O)(=O)/C=C/c2ccccc2)CC1)Nc1ccc(N2CCOCC2)cc1 2.85%, CCc1ccc(NC(=O)Cn2ncn3c(cc4ccccc43)c2=O)cc1 13%, COc1ccc(/C=N/NC(=O)c2cc(-c3cccc(C)c3)nc3ccccc23)cc1O 4.37%, Cn1cncc1COC(=O)c1ccc(Cl)cc1 1.11%

inhibition, active:
Cc1noc(/C=C/c2ccco2)c1S(=O)(=O)N1CCC(C(=O)N2CCc3ccccc32)CC1 66.4%, N#CC1=C(N)Oc2c(sc3ccccc23)C1c1ccco1 (centres undefined) 54.5%, N#Cc1ccccc1CN1C(=O)S/C(=C/c2cccn2-c2cccc(C(=O)O)c2)C1=O 74.2%, O=C(NCc1cccs1)c1cc(-c2ccccn2)nc2ccc(Br)cc12 49.3%, CN(C(=O)COc1nnc(-c2cccs2)c(-c2cccs2)n1)c1ccccc1 49%, CCOc1ccccc1NC(=O)Cc1cccs1 55.5%, CC1=C(/C=C/C(C)=C/C=C/C(C)=C/C=C/C=C(C)/C=C/C=C(C)/C=C/C2=C(C)CCCC2(C)C)C(C)(C)CCC1 69.5%, COc1ccc2c(c1)C(c1cccs1)=NNC(c1cccnc1)=N2 48.7%, O=C(Nc1ccc(S(=O)(=O)Nc2nccs2)cc1)c1cc(-c2ccncc2)nc2ccccc12 76%
